From ChEMBL document CHEMBL4308845, “Allosteric Activation of Striatal-Enriched Protein Tyrosine Phosphatase (STEP, PTPN5) by a Fragment-like Molecule” (J Med Chem, 2019)
Calls of active or inactive are those of the source. The rule behind the calls is not given here.

Columns and labels:
[1] = molecular target: T1, Tyrosine-protein phosphatase non-receptor type 5 (Homo sapiens) (UniProt P54829); assay: Binding affinity to human 15N-labeled STEP PTP domain (281 to 563 residues) expressed in Escherichia coli OD2 assessed as induction of chemical perturbation at 500 uM by 1H,15N TROSY NMR spectral analysis
T1 sequence (whole entry): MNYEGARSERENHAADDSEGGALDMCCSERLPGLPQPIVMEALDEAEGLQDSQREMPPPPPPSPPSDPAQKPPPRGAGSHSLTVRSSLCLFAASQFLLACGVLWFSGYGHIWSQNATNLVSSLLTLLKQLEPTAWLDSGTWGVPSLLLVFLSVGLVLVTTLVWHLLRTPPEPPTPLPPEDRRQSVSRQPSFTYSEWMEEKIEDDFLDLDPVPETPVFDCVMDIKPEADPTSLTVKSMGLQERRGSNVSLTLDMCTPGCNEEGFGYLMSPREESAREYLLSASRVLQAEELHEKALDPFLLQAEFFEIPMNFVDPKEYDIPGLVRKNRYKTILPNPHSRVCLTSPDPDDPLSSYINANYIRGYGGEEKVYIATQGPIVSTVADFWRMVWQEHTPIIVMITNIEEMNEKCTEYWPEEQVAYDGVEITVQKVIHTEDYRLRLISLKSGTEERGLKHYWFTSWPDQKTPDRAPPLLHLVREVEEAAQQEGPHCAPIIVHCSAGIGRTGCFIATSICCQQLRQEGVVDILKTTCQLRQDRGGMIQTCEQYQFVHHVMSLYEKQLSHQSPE
How it was run: (§1)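 40 μM 15N-labelled STEP PTP domain in 20 mM Tris-d11, 100 mM NaCl, 1 mM TCEP, pH 7.4, 8% D2O, 1% DMSO-d6, 298 K. TROSY spectra used 192 transients and 64 indirect points. Binders were called by manual comparison with the protein-only reference spectrum.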

[2] = species: Homo sapiens; assay: Binding affinity to human STEP46 (197 to 565 residues) expressed in Escherichia coli BL21(DE3) at 250 uM by STD-NMR method
How it was run: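 Saturation was 3 s Gaussian pulse train, on-resonance −0.2 ppm, off-resonance 60 ppm. A 30 ms spin-lock suppressed protein signal, and the difference spectrum was taken.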

[3] = species: Homo sapiens; assay: Binding affinity to human STEP46 (197 to 565 residues) expressed in Escherichia coli BL21(DE3) at 500 uM by SYPRO Orange dye based DSF
How it was run: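 Final mix was 5 μM STEP46, 25× SYPRO Orange, 500 μM fragment, 1% DMSO in 20 mM HEPES pH 7.5, 50 mM NaCl, 1 mM TCEP, in duplicate. Samples were heated 25→95 °C at 1 °C/min, read every 0.5 °C. Tm was taken from the first-derivative minimum. ΔTm ≥0.5 °C versus DMSO counted as a hit.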

[4] = species: Homo sapiens; assay: Binding affinity to human STEP46 (197 to 565 residues) expressed in Escherichia coli BL21(DE3) by MST method
[5] = molecular target: Tyrosine-protein phosphatase non-receptor type 5 (Homo sapiens) (UniProt P54829); assay: Binding affinity to human 15N-labeled STEP PTP domain (281 to 563 residues) expressed in Escherichia coli OD2 assessed as induction of chemical perturbation at 2 mM by 1H,15N TROSY NMR spectral analysis; how it was run: as §1
[6] = compound: N=C(N)Nc1cc(C2CCNCC2)cc(C(F)(F)F)c1; assay: Activation of human STEP PTP domain (281 to 563 residues) expressed in Escherichia coli BL21(DE3) assessed as Km for substrate at 500 uM using pFyn peptide substrate after 60 mins by RapidFire MS/MS assay (reference value: 60.8 +/- 7.9 uM)
[7] = compound: N=C(N)Nc1cc(C2CCNCC2)cc(C(F)(F)F)c1; assay: Activation of human STEP PTP domain (281 to 563 residues) expressed in Escherichia coli BL21(DE3) assessed as Kcat at 500 uM using pFyn peptide substrate after 60 mins by RapidFire MS/MS assay (reference value: 0.024 +/- 0.002 /s)

CC(N)Cc1cc(O)cc(C(F)(F)F)c1 (stereo not given)
Activity [1]: > 5 mM
Activity [2]: Active
Activity [3]: Active
Activity [4]: Active

N=C(N)Nc1cccc(C(F)(F)F)c1
Activity [1]: Active

SODIUM ORTHOVANAD
Activity [5]: Active

CC(N)Cc1cc(N)cc(C(F)(F)F)c1 (stereo not given)
Activity [1]: inactive

CC(N)Cc1cccc(C(F)(F)F)c1 (stereo not given)
Activity [1]: inactive

B1: Tyrosine-protein phosphatase non-receptor type 5 (Homo sapiens), P54829 (protein)
chain: MNYEGARSERENHAADDSEGGALDMCCSERLPGLPQPIVMEALDEAEGLQDSQREMPPPPPPSPPSDPAQKPPPRGAGSHSLTVRSSLCLFAASQFLLACGVLWFSGYGHIWSQNATNLVSSLLTLLKQLEPTAWLDSGTWGVPSLLLVFLSVGLVLVTTLVWHLLRTPPEPPTPLPPEDRRQSVSRQPSFTYSEWMEEKIEDDFLDLDPVPETPVFDCVMDIKPEADPTSLTVKSMGLQERRGSNVSLTLDMCTPGCNEEGFGYLMSPREESAREYLLSASRVLQAEELHEKALDPFLLQAEFFEIPMNFVDPKEYDIPGLVRKNRYKTILPNPHSRVCLTSPDPDDPLSSYINANYIRGYGGEEKVYIATQGPIVSTVADFWRMVWQEHTPIIVMITNIEEMNEKCTEYWPEEQVAYDGVEITVQKVIHTEDYRLRLISLKSGTEERGLKHYWFTSWPDQKTPDRAPPLLHLVREVEEAAQQEGPHCAPIIVHCSAGIGRTGCFIATSICCQQLRQEGVVDILKTTCQLRQDRGGMIQTCEQYQFVHHVMSLYEKQLSHQSPE
Km [6]: 65.4 µM
kcat [7]: 0.042 s⁻¹
